Data on 19 compounds can be found in ChEMBL document CHEMBL1137800, “Evaluation of marine sponge metabolites for cytotoxicity and signal transduction activity” (J Nat Prod, 1993).

Data set [1] has as its system A549. The data set can be described thus: Cytotoxicity against human A549 cells after 48 hrs by MTT assay. It counts as functional, cell-based. Particulars: A549, 48 h. The method, boiled down: (§1)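 A549 and HT-29 cells grown in RPMI 1640 with 10% horse serum and exposed at 37° in gentamicin-containing medium, with MeOH vehicle evaporated. Exposure ran 48 h […] before MTT was added for 90 min. Formazan dissolved in acidified iPrOH and A570 read. IC50 from logit-regression of absorbance versus drug-free wells; 5-fluorouracil and adriamycin included as controls.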
(In general: Tetrazolium dyes change colour on reduction, which living cells bring about.)

In data set [2] the test system is P388. In words: Cytotoxicity against mouse P388 cells after 48 hrs by MTT assay. It counts as functional, cell-based. Particulars: P388, 48 h. The method, boiled down: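 P-388 cells seeded at 1×10^5 cells/ml in RPMI 1640 with 10% horse serum and gentamicin (50 μg/ml). Exposed 48 h at 37° to compound at 10.0, 1.0, 0.10 or 0.010 μg/ml; MeOH vehicle evaporated under vacuum. MTT added for 90 min, formazan dissolved in acidified iPrOH, A570 read. IC50 from linear regression of logit-transformed absorbance relative to drug-free wells.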

The test system of data set [3] is HT-29. In words: Cytotoxicity against human HT-29 cells after 48 hrs by MTT assay. It counts as functional, cell-based. Particulars: HT-29, 48 h. The method, boiled down: as §1
Data set [4] is described as follows: Cytotoxicity against mouse EL-4.IL-2 cells after 3 to 4 days by Trypan blue exclusion test. It is filed as functional, cell-based.
For data set [5], the species on record is Mus musculus. The data set can be described thus: Induction of PKC-mediated mouse EL-4.IL-2 cells adherence by MTT assay. The method, boiled down: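 EL-4.IL-2 cells (2.5×10^5/well) in RPMI 1640 with 10% FCS and 2-mercaptoethanol, incubated 1 h at 37° with compound in triplicate, without PMA and also with 16 nM PMA (final), EtOH ≤1.25%. Non-adherent cells removed by four shaking washes. Adherent cells quantified by MTT (4 h) with iPrOH solubilisation at 570 nm. Parallel unwashed plate monitored cytotoxicity.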

The species named for data set [6] is Mus musculus. The data set can be described thus: Inhibition of PKC-mediated mouse EL-4.IL-2 cells adherence by MTT assay. The method, boiled down: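 Mouse EL-4.IL-2 cells (2.5×10^5/well, within 15 passages of frozen stock) incubated 1 h at 37° with compounds in triplicate, with PMA (16 nM final) or without PMA; final EtOH ≤1.25%. Four shaker wash cycles. Adherent cells read by MTT, 4 h at 37°, formazan dissolved in iPrOH, A570. A parallel unwashed plate without PMA monitored cytotoxicity. Adherence inhibitor: blocks PMA-induced adherence, induces none alone, not cytotoxic.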

Data set [7] has as its system A549. The data set can be described thus: Antitumor activity against human A549 cells xenografted in mouse at 0.3 mg/kg relative to control. It is filed as functional.
For data set [8], the system named is Mus musculus. The data set can be described thus: Toxicity in human A549 cells xenografted mouse at 0.3 mg/kg. Particulars: in vivo. It is filed as organism-based. Also on record: dose 0.3 mg/kg. (A xenograft is tissue or cells of one species grown in another, often human tumour cells in immunodeficient mice.)
For data set [9], the system named is SK-MEL-5. The data set can be described thus: Cytotoxicity against human SK-MEL-5 cells. It counts as functional. Particulars: read-out: Log10LC50 (converted).
Data set [10] relates to M19-MEL. The data set can be described thus: Cytotoxicity against human M19-MEL cells. It counts as functional. Particulars: read-out: Log10LC50 (converted).
Data set [11] relates to Malme-3M. In words: Cytotoxicity against human MALME-3M cells. Particulars: read-out: Log10LC50 (converted). It counts as functional.

Values after ≈ are worked out from the molar mass of the structure shown. Active and inactive are the calls of the source. The calls are words filed in the database; no cut-off is given here.

In general, IC50 refers to the point on the concentration scale where inhibition reaches its midpoint. Low readings indicate higher potency, high ones lower potency. In the case of `C1=C\CC[C@]23CN4CCCC/C=C\CC[C@@]5(O[C@H]5[C@@H](c5nccc6c5[nH]c5ccccc56)[C@@H]2CC4)[C@@H]3NCCCC/1` [MANZAMINE B], the IC50 came to 4.5 µg/mL (≈ 8.17 µM) in [1], 6.6 µg/mL (≈ 12 µM) in data set [2] and 1.6 µg/mL (≈ 2.9 µM) in data set [3].

For the compound `O=C1C[C@H]2S[C@H]3C[C@]2(C=C1Br)C1=C(N3)C(=O)c2[nH]cc3c2C1=NCC3` [DISCORHABDINE A], the IC50 worked out at 0.04 µg/mL (≈ 0.0961 µM) in [1], 0.1 µg/mL (≈ 0.24 µM) in [2], 4.8 µg/mL (≈ 11.5 µM) in data set [4] and 0.01 µg/mL (≈ 0.024 µM) in [3]. Also, in data set [5], the result was Active.

Regarding `C[C@H]1C[C@]2(O[C@H]3C[C@H]4[C@@H]5CC[C@H]6C[C@H](O)CC[C@]6(C)[C@H]5[C@@H](O)C[C@]4(C)[C@H]3[C@@]2(C)O)OC1(C)C` [EPIHIPPURISTANOL], the IC50 amounted to 0.04 µg/mL (≈ 0.0865 µM) in data set [1], 0.5 µg/mL (≈ 1.08 µM) in data set [2] and 0.05 µg/mL (≈ 0.108 µM) in data set [3].

On to `CN(C)CCc1c2ncsc2c2c3c(c4ccccc4nc13)C=CN2C` [DERCITIN], for which the IC50 in data set [1] was 0.07 µg/mL (≈ 0.194 µM); in data set [2], 0.2 µg/mL (≈ 0.555 µM); in [4], less than 6 µg/mL; in data set [3], 0.02 µg/mL (≈ 0.0555 µM). In [6], the outcome was Active.

In the case of `COC1=Cc2ccnc3ccnc(c23)C1=O` [DEMETHYLOXY-AAPTAMINE], the IC50 in [1] is 5.2 µg/mL (≈ 24.5 µM); in data set [2] it was 1.6 µg/mL (≈ 7.54 µM); in [4] it was less than 0.05 µg/mL; in data set [3], 1.5 µg/mL (≈ 7.07 µM). The outcome in data set [5] was Active.

The term T/C denotes the ratio of treated to control. Consider `C/C1=C/C(=O)O[C@@H]2C[C@@H](CC[C@H](C)/C=C\C=C\CC1)O[C@@](O)([C@@H]1CSC(=O)N1)C2` [LATRUNCULIN A], for which the IC50 was 0.06 µg/mL (≈ 0.142 µM) in [1], 4.1 µg/mL (≈ 9.73 µM) in data set [2], 0.1 µg/mL (≈ 0.237 µM) in data set [4] and 0.06 µg/mL (≈ 0.142 µM) in data set [3]. The compound also registered a T/C in data set [7] of 146%. Also, in data set [8], the Activity entry is “Non-toxic”. In addition, the outcome in [6] was Active.

With `CO[C@H]([C@H](C)/C=C/N(C)C=O)[C@@H](C)C(=O)CC[C@H](C)[C@H](C[C@@H]1OC(=O)C[C@@H](OC(N)=O)C[C@H](C)C[C@H](O)[C@H](C)[C@@H](OC)c2coc(n2)-c2coc(n2)-c2coc(n2)/C=C/C[C@H](OC)[C@H]1C)OC` [KABIRAMIDE C], the IC50 in data set [1] turned out to be 0.8 µg/mL (≈ 0.849 µM); in data set [2], 0.3 µg/mL (≈ 0.318 µM); in [4], 0.3 µg/mL (≈ 0.318 µM). The outcome in data set [5] was Active.

Regarding `CC1(C)CCC[C@]2(C)[C@H]3C=C4C=C(O)C(=O)C=C4O[C@@]3(C)CC[C@@H]12` [PUUPEHENONE], the IC50 was found to be 0.4 µg/mL (≈ 1.22 µM) in data set [1], 1.3 µg/mL (≈ 3.96 µM) in data set [2] and 0.2 µg/mL (≈ 0.609 µM) in data set [3].

As for `[C-]#[N+][C@@]12CCC(=C)[C@H]3[C@H](CC(C)(C)NC=O)C[C@H](C)[C@@H](CC[C@@H]1C)[C@@H]32`, the IC50 in [1] stood at 5.3 µg/mL (≈ 15.5 µM); in [2] it was 4.2 µg/mL (≈ 12.3 µM); in [4], 2.9 µg/mL (≈ 8.47 µM); in data set [3], 3.5 µg/mL (≈ 10.2 µM). In addition, in [5], the result was Active.

For `CC1=CC(=O)[C@]2(C)CC[C@H]([C@H](C)CC(=O)CC(C)C)[C@H]2CC1` [REISWIGIN A], the IC50 was found to be 7.2 µg/mL (≈ 23.6 µM) in data set [1], 8.5 µg/mL (≈ 27.9 µM) in [2] and 6 µg/mL (≈ 19.7 µM) in [3].

For `CSc1c2c3c(n1C)C(=O)C(=O)C(Cl)=C3NCC2` [BATZELLINE A], the CC50 in data set [9] is 6.61 µM; in [10], 6.61 µM; in data set [11], 15.5 µM. Further, the IC50 worked out at 0.7 µg/mL (≈ 2.48 µM) in data set [1], 5.3 µg/mL (≈ 18.7 µM) in data set [2], 22.9 µg/mL (≈ 81 µM) in data set [4] and 2.8 µg/mL (≈ 9.9 µM) in data set [3]. Further, the result in [7] was inactive. The outcome in data set [5] was Active.

Turning to `Cn1cc2c3c1C(=O)C1=C(C3=NCC2)C2(C=C(Br)C(=O)C(Br)=C2)CCN1` [DISCORHABDIN], the IC50 in data set [1] worked out at 0.3 µg/mL (≈ 0.629 µM); in data set [2], 0.5 µg/mL (≈ 1.05 µM); in [4], 0.5 µg/mL (≈ 1.05 µM); in data set [3], 0.1 µg/mL (≈ 0.21 µM). Moreover, in data set [5], the outcome was Active.

On to `[C-]#[N+]C(C)(C)C[C@@H]1C[C@H](C)[C@H]2CC[C@H](C)[C@@]3([N+]#[C-])CCC(=C)[C@@H]1[C@H]23` [DIISOCYANOAMPHILECTENE], for which the IC50 in [1] is 13 µg/mL (≈ 40.1 µM); in data set [2], 0.7 µg/mL (≈ 2.16 µM); in data set [3], 1.2 µg/mL (≈ 3.7 µM).

Take `CC[C@H](C)[C@H]1C(=O)NCCC(=O)N[C@H]([C@@H](C)CC)C(=O)N(C)[C@@H](C(C)C)C(=O)N(C)[C@@H](C)C(=O)NCCC(=O)N[C@H](CC(C)C)C(=O)N(C)[C@H]([C@@H](C)CC)C(=O)O[C@H](C)[C@H](NC(=O)[C@@H](CC(C)C)N(C)C(=O)[C@@H](NC(=O)COC)C(C)C)C(=O)NCCC(=O)N[C@H](CC(C)C)C(=O)N1C` [THEONELLAMINE B]: the IC50 was 5.3 µg/mL (≈ 3.77 µM) in [1], greater than 20 µg/mL in data set [2] and 5.1 µg/mL (≈ 3.63 µM) in [3].

Take `O[C@]12C=C(c3nccc4c3[nH]c3ccccc34)[C@@H]3CCN(CCCC/C=C\CC1)C[C@@]31C[C@@H]3/C=C\CCCCN3[C@H]12` [MANZAMINE A]: the IC50 in data set [1] was determined as 1.3 µg/mL (≈ 2.37 µM); in data set [2] it was 2.4 µg/mL (≈ 4.37 µM); in [3], 0.8 µg/mL (≈ 1.46 µM).

On to `CCCCCCCCCCCCCCCC[C@@]1(OC)C=C[C@@H](CC(=O)OC)OO1` [CHONDRILLIN], for which the IC50 in [1] was determined as 0.3 µg/mL (≈ 0.727 µM); in [2], 2.4 µg/mL (≈ 5.82 µM); in [4] it was 0.4 µg/mL (≈ 0.969 µM); in [3], 1.1 µg/mL (≈ 2.67 µM). Besides, the outcome in data set [7] was inactive. Further, the result in [5] was Active.

For the compound `O=C1c2nccc(O)c2-c2nc3ccccc3c3ccnc1c23` [MERIDINE], the IC50 in [1] amounted to 4.5 µg/mL (≈ 15 µM); in data set [2], 2 µg/mL (≈ 6.68 µM); in data set [4] it was 8.8 µg/mL (≈ 29.4 µM); in data set [3] it was 0.2 µg/mL (≈ 0.668 µM). Further, the outcome in [5] was Active.

With `C1=C\CCCCN(CCc2nccc3c2[nH]c2ccccc23)CCCC/1` [MANZAMINE C], the IC50 in data set [1] is 3.5 µg/mL (≈ 10.1 µM); in [2] it was 2.6 µg/mL (≈ 7.48 µM); in data set [4], 12 µg/mL (≈ 34.5 µM); in data set [3], 1.5 µg/mL (≈ 4.32 µM). Further, in data set [5], the outcome was Active.

`C[C@H]1CC[C@H]2C(C)(C)CCC[C@]23Oc2ccc(O)cc2C[C@]13C` [AUREOL]: the IC50 was 4.3 µg/mL (≈ 13.7 µM) in [1], greater than 20 µg/mL in data set [2], 9.9 µg/mL (≈ 31.5 µM) in data set [4] and 4.7 µg/mL (≈ 14.9 µM) in data set [3]. Besides, in data set [6], the result was Active.
